The values that follow come from ChEMBL document CHEMBL1153616, “Synthesis and antiviral activity of new pyrazole and thiazole derivatives” (Eur J Med Chem, 2009).

A value given as a limit tells only on which side of the number the result lay.

Series [1] is described as follows: Cytotoxicity against HEL cells assessed as minimum cytotoxic concentration required to cause microscopically detectable alteration in normal cell morphology. To be noted: human. The series is classed as cell-based. The method, boiled down: (§1)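 Run in parallel with antiviral assays on uninfected cell cultures; test compounds from 10 mg/ml DMSO stocks in serial dilution. Value is minimum cytotoxic concentration (MCC) producing microscopically detectable alteration of normal cell morphology.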

A further series has as its system Human alphaherpesvirus 2. Nature of the series: Antiviral activity against HSV2 G infected in human HEL cells assessed as inhibition of virus-induced cytopathicity after 3 days. The series is classed as functional, organism-based. The following applies: Human alphaherpesvirus 2, strain G, 72 h. The method, boiled down: (§2)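 Confluent cell monolayers infected with 100 CCID50 virus; after 2 h adsorption at 37 °C, virus removed and serial compound dilutions added (DMSO stocks 10 mg/ml). Incubated 37 °C for 3 days until complete CPE in untreated virus control. EC50 = concentration protecting 50% of infected cells from viral cytopathogenicity; ">" marks highest concentration tested.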

A further series has as its system Vaccinia virus. Briefly: Antiviral activity against Vaccinia virus infected in human HEL cells assessed as inhibition of virus-induced cytopathicity after 3 days. The following applies: Orthopoxvirus vaccinia, 72 h. The series is classed as functional, organism-based.
Series [2] relates to Vesicular stomatitis virus. Briefly: Antiviral activity against Vesicular stomatitis virus infected in human HEL cells assessed as inhibition of virus-induced cytopathicity after 3 days. The series is classed as functional, organism-based. The following applies: 72 h.
Series [3] relates to Human alphaherpesvirus 1. Briefly: Antiviral activity against thymidine kinase-deficient ACV-resistant HSV1 KOS infected in human HEL cells assessed as inhibition of virus-induced cytopathicity after 3 days. The following applies: Human alphaherpesvirus 1, KOS, 72 h. The series is classed as functional, organism-based.
Series [4] in a line: Cytotoxicity against human HeLa cells assessed as minimum cytotoxic concentration required to cause microscopically detectable alteration in normal cell morphology. The series is classed as cell-based. In short, it runs like this: as §1
Series [5] concerns Vesicular stomatitis virus. Briefly: Antiviral activity against Vesicular stomatitis virus infected in human HeLa cells assessed as inhibition of virus-induced cytopathicity after 3 days. The following applies: 72 h. The series is classed as functional, organism-based.
Series [6] concerns Human alphaherpesvirus 1. Nature of the series: Antiviral activity against HSV1 KOS infected in human HEL cells assessed as inhibition of virus-induced cytopathicity after 3 days. The series is classed as functional, organism-based. To be noted: Human alphaherpesvirus 1, KOS, 72 h.
For series [7], the system named is Coxsackievirus B4. Briefly: Antiviral activity against Coxsackievirus B4 infected in human HeLa cells assessed as inhibition of virus-induced cytopathicity after 3 days. To be noted: Enterovirus B, 72 h. The series is classed as functional, organism-based. In short, it runs like this: (§3)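 Confluent cell monolayers infected with 100 CCID50 virus; after 2 h adsorption at 37 °C, virus removed and serial compound dilutions added (DMSO stocks 10 mg/ml). Incubated 37 °C for 3 days until complete CPE in untreated virus control.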

Series [8] has as its system Respiratory syncytial virus. Nature of the series: Antiviral activity against RSV infected in human HeLa cells assessed as inhibition of virus-induced cytopathicity after 3 days. The series is classed as functional, organism-based. To be noted: 72 h. The method, boiled down:
as §2

The nature of series [9]: Cytotoxicity against african green monkey Vero cells assessed as minimum cytotoxic concentration required to cause microscopically detectable alteration in normal cell morphology. The series is classed as cell-based. To be noted: chlorocebus sabaeus. In short, it runs like this: as §1
A further series deals with Human respirovirus 3. Briefly: Antiviral activity against Parainfluenza virus type 3 infected in african green monkey Vero cells assessed as inhibition of virus-induced cytopathicity after 3 days. The series is classed as functional, organism-based. The following applies: Human respirovirus 3, Vero, 72 h. In short, it runs like this:
as §2

Series [10] has as its system Mammalian orthoreovirus 1. Nature of the series: Antiviral activity against Reovirus 1 infected in african green monkey Vero cells assessed as inhibition of virus-induced cytopathicity after 3 days. The series is classed as functional, organism-based. To be noted: Mammalian orthoreovirus 1, Vero, 72 h. In short, it runs like this: as §2
A further series deals with Sindbis virus. Briefly: Antiviral activity against Sindbis virus infected in african green monkey Vero cells assessed as inhibition of virus-induced cytopathicity after 3 days postinfection. The series is classed as functional, organism-based. To be noted: 72 h. In short, it runs like this: as §2
For series [11], the system named is Coxsackievirus B4. Nature of the series: Antiviral activity against Coxsackievirus B4 infected in african green monkey Vero cells assessed as inhibition of virus-induced cytopathicity after 3 days. The series is classed as functional, organism-based. The following applies: Enterovirus B, 72 h. In short, it runs like this:
as §2

The test system of a further series is Punta Toro virus. Briefly: Antiviral activity against Punta Toro virus infected in african green monkey Vero cells assessed as inhibition of virus-induced cytopathicity after 3 days. The series is classed as functional, organism-based. To be noted: 72 h. In short, it runs like this:
as §3

The nature of series [12]: Selectivity index, ratio of MCC for human HEL cells to EC50 for sVesicular stomatitis virus. The series is classed as toxicity, cell-based. The following applies: read-out: Selectivity Index. In short, it runs like this:
(§4)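 The ratio was MCC/EC50. MCC was the minimum concentration causing microscopically visible change in normal morphology of uninfected HEL, HeLa or Vero cells, scored in parallel with the antiviral test. EC50 came from the CPE assay: 100 CCID50 infection, 2 h adsorption at 37 °C, serial compound dilutions, and 3 days at 37 °C. It was the concentration protecting 50% of cells from virus-induced CPE.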

The nature of series [13]: Selectivity index, ratio of MCC for human HeLa cells to EC50 for Coxsackievirus B4. The following applies: read-out: Selectivity Index. The series is classed as toxicity, cell-based. The method, boiled down:
as §4

`Cc1ccc(C2=NN(C3=NC(=O)CS3)C(c3ccc(OCc4ccccc4)cc3)C2)cc1` (stereo unspecified): the MCC was 20 µg/mL in series [1], 100 µg/mL in series [4] and 100 µg/mL in series [9]. The EC50 with Human alphaherpesvirus 2 was > 4 µg/mL; with Vaccinia virus, > 4 µg/mL; in [2], > 4 µg/mL; in the series on Human alphaherpesvirus 1 [3], > 4 µg/mL; in series [5] it was > 20 µg/mL; in the series with Human alphaherpesvirus 1 [6] it was > 4 µg/mL. The EC50 (in the series on Coxsackievirus B4 [7]; in series [8]; in the series with Human respirovirus 3; in series [10]; in the series on Sindbis virus; with Coxsackievirus B4 [11]) was > 20 µg/mL in each case. For the same compound, in the series on Punta Toro virus, the EC50 was > 20 µg/mL. Besides, the selectivity ratio in [12] came out at 5.

On to `Cc1ccc(C2=NN(c3nc(-c4ccc(Cl)cc4)cs3)C(c3ccc(OCc4ccccc4)cc3)C2)cc1` (stereo unspecified), for which the MCC in series [1], in series [4] and in [9] was 100 µg/mL each time. In addition, the EC50 (in the series on Human alphaherpesvirus 2; with Vaccinia virus; in series [2]; in the series on Human alphaherpesvirus 1 [3]; in series [5]; in the series on Human alphaherpesvirus 1 [6]) was > 20 µg/mL in each case. The EC50 (in the series on Coxsackievirus B4 [7]; in series [8]; in the series with Human respirovirus 3; in series [10]; in the series on Sindbis virus; with Coxsackievirus B4 [11]) was > 20 µg/mL in each case. Besides, in the series on Punta Toro virus, the EC50 was > 20 µg/mL.

On to `Cc1ccc(C2=NN(c3nc(-c4ccc(C)cc4)cs3)C(c3ccc(OCc4ccccc4)cc3)C2)cc1` (stereo unspecified), for which the results for the MCC in [1], in [4] and in [9] were 100 µg/mL, > 100 µg/mL and > 100 µg/mL, respectively. In addition, the EC50 was > 20 µg/mL in the series with Human alphaherpesvirus 2; > 20 µg/mL with Vaccinia virus; > 20 µg/mL in [2]; > 20 µg/mL with Human alphaherpesvirus 1 [3]; > 100 µg/mL in series [5]; > 20 µg/mL in the series on Human alphaherpesvirus 1 [6]. Moreover, the EC50 (in the series on Coxsackievirus B4 [7]; in series [8]; with Human respirovirus 3; in [10]; with Sindbis virus; with Coxsackievirus B4 [11]) was > 100 µg/mL in each case. Further, the EC50 with Punta Toro virus is > 100 µg/mL.

Take `NC(=S)N1N=C(c2ccc(Br)cc2)CC1c1ccc(OCc2ccccc2)cc1` (stereo unspecified): the MCC in [1], in [4] and in series [9] was 100 µg/mL in each case. In addition, the EC50 (in the series on Human alphaherpesvirus 2; with Vaccinia virus; in series [2]; with Human alphaherpesvirus 1 [3]; in series [5]; in the series with Human alphaherpesvirus 1 [6]) was > 20 µg/mL throughout. In addition, the EC50 (in the series with Coxsackievirus B4 [7]; in [8]; in the series on Human respirovirus 3; in series [10]; in the series on Sindbis virus; in the series with Coxsackievirus B4 [11]) was > 20 µg/mL in each case. In the series with Punta Toro virus, the EC50 was > 20 µg/mL.

For `Cc1ccc(C2=NN(C(N)=S)C(c3ccc(OCc4ccccc4)cc3)C2)cc1` (stereo unspecified), the results for the MCC in series [1], in series [4] and in series [9] were 100 µg/mL, 4 µg/mL and 100 µg/mL, respectively. In addition, the EC50 in the series with Human alphaherpesvirus 2 was > 20 µg/mL; in the series on Vaccinia virus, > 20 µg/mL; in series [2], > 20 µg/mL; in the series on Human alphaherpesvirus 1 [3], > 20 µg/mL; in series [5], > 0.8 µg/mL; in the series with Human alphaherpesvirus 1 [6], > 20 µg/mL. Besides, the EC50 in the series with Coxsackievirus B4 [7] was > 0.8 µg/mL; in series [8] it was > 0.8 µg/mL; in the series on Human respirovirus 3, > 20 µg/mL; in series [10], > 20 µg/mL; in the series on Sindbis virus it was > 20 µg/mL; with Coxsackievirus B4 [11] it was > 20 µg/mL. In addition, the EC50 with Punta Toro virus was > 20 µg/mL. In addition, the selectivity ratio in series [13] turned out to be 5.

For the compound `Clc1ccc(C2=NN(c3nc(-c4ccc(Cl)cc4)cs3)C(c3ccc(OCc4ccccc4)cc3)C2)cc1` (stereo unspecified), the MCC in [1] is > 100 µg/mL; in series [4], > 100 µg/mL; in [9] it was 100 µg/mL. Besides, the EC50 (with Human alphaherpesvirus 2; in the series on Vaccinia virus; in series [2]; with Human alphaherpesvirus 1 [3]; in series [5]; in the series on Human alphaherpesvirus 1 [6]) was > 100 µg/mL in each case. Besides, the EC50 in the series with Coxsackievirus B4 [7] is > 100 µg/mL; in series [8] it was > 100 µg/mL; in the series on Human respirovirus 3, > 20 µg/mL; in series [10], > 20 µg/mL; in the series on Sindbis virus it was > 20 µg/mL; in the series with Coxsackievirus B4 [11] it was > 20 µg/mL. In addition, the EC50 in the series with Punta Toro virus is > 20 µg/mL.

As to `O=C1CSC(N2N=C(c3ccc(Br)cc3)CC2c2ccc(OCc3ccccc3)cc2)=N1` (stereo unspecified), the MCC in series [1] is 100 µg/mL; in series [4] it was > 100 µg/mL; in [9], 100 µg/mL. The EC50 is > 20 µg/mL in the series with Human alphaherpesvirus 2; > 20 µg/mL in the series with Vaccinia virus; > 20 µg/mL in series [2]; > 20 µg/mL with Human alphaherpesvirus 1 [3]; > 100 µg/mL in series [5]; > 20 µg/mL with Human alphaherpesvirus 1 [6]. In addition, the EC50 in the series with Coxsackievirus B4 [7] was > 100 µg/mL; in series [8] it was > 100 µg/mL; in the series on Human respirovirus 3, > 20 µg/mL; in series [10] it was > 20 µg/mL; with Sindbis virus, > 20 µg/mL; in the series on Coxsackievirus B4 [11], > 20 µg/mL. In addition, the EC50 in the series on Punta Toro virus was > 20 µg/mL.

Take `Cc1ccc(-c2csc(N3N=C(c4ccccc4)CC3c3ccc(OCc4ccccc4)cc3)n2)cc1` (stereo unspecified): the values for the MCC in series [1], in series [4] and in [9] were > 100 µg/mL, > 100 µg/mL and 100 µg/mL, respectively. For the same compound, the EC50 (with Human alphaherpesvirus 2; in the series with Vaccinia virus; in series [2]; with Human alphaherpesvirus 1 [3]; in [5]; with Human alphaherpesvirus 1 [6]) was > 100 µg/mL in each case. The EC50 is > 100 µg/mL in the series on Coxsackievirus B4 [7]; > 100 µg/mL in [8]; > 20 µg/mL in the series on Human respirovirus 3; > 20 µg/mL in series [10]; > 20 µg/mL with Sindbis virus; > 20 µg/mL in the series with Coxsackievirus B4 [11]. In the series on Punta Toro virus, the EC50 was > 20 µg/mL.

As to `NC(=S)N1N=C(c2ccc(Cl)cc2)CC1c1ccc(OCc2ccccc2)cc1` (stereo unspecified), the MCC in series [1], in series [4] and in series [9] was > 100 µg/mL in each case. The EC50 (in the series with Human alphaherpesvirus 2; in the series with Vaccinia virus; in [2]; with Human alphaherpesvirus 1 [3]; in [5]; in the series on Human alphaherpesvirus 1 [6]) was > 100 µg/mL throughout. Also, the EC50 (in the series with Coxsackievirus B4 [7]; in series [8]; in the series on Human respirovirus 3; in series [10]; with Sindbis virus; with Coxsackievirus B4 [11]) was > 100 µg/mL each time. The EC50 in the series with Punta Toro virus is > 100 µg/mL.
